Test results published in ChEMBL document CHEMBL1926614, “Substituted thiazoles V. synthesis and antitumor activity of novel thiazolo[2,3-b]quinazoline and pyrido[4,3-d]thiazolo[3,2-a]pyrimidine analogues” (2012).

Legend:
Assay type in all cases: functional
HCT-15 = assay: Growth inhibition of human HCT15 cells at 10 uM after 48 hrs by coulter counting; conditions: HCT-15, 48 h, read-out: GI
How it was run: (§1)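 Single-dose primary screen across the full NCI 60-cell-line panel. Stocks were made in DMSO and diluted in PBS to a final DMSO below 1%. Cultures at 6 × 10⁴ cells/ml were run in duplicate wells alongside PBS/DMSO vehicle controls at 37 °C in humidified 5% CO₂. Data were expressed as percent growth of treated cells.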

UACC-257 = assay: Growth inhibition of human UACC257 cells at 10 uM after 48 hrs by coulter counting; conditions: UACC-257, 48 h, read-out: GI
How it was run: (§2)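 Single-dose screen in the NCI 60 human tumor cell line panel (nine subpanels). Compounds dissolved in DMSO and diluted in phosphate buffered saline, keeping final DMSO below 1%. Added in duplicate wells to cells at 6 × 10⁴ cells/ml. Controls held PBS and DMSO at matching dilutions. Incubated at 37 °C, humidified, 5% CO₂. Reported as percent growth of treated cells.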

UACC-62 = assay: Growth inhibition of human UACC62 cells at 10 uM after 48 hrs by coulter counting; conditions: UACC-62, 48 h, read-out: GI; how it was run: as §2
CCRF-CEM = assay: Growth inhibition of human CCRF-CEM cells at 10 uM after 48 hrs by coulter counting; conditions: read-out: GI; how it was run: as §1
HL-60(TB) = assay: Growth inhibition of human HL-60(TB) cells at 10 uM after 48 hrs by coulter counting; conditions: HL-60, 48 h, read-out: GI
How it was run: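 Test compound was dissolved in DMSO and diluted in phosphate-buffered saline to a final DMSO level below 1%. Dilutions were plated in duplicate with cell culture at 6 × 10⁴ cells/ml. Vehicle controls held PBS and DMSO at matching dilutions. Incubation was at 37 °C, humidified, under 5% CO₂. Data were reported as percent growth of treated cells.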

K562 = assay: Growth inhibition of human K562 cells at 10 uM after 48 hrs by coulter counting; conditions: K562, 48 h, read-out: GI; how it was run: as §1
MOLT-4 = assay: Growth inhibition of human MOLT4 cells at 10 uM after 48 hrs by coulter counting; conditions: MOLT-4, 48 h, read-out: GI; how it was run: as §1
RPMI-8226 = assay: Growth inhibition of human RPMI8226 cells at 10 uM after 48 hrs by coulter counting; conditions: RPMI-8226, 48 h, read-out: GI; how it was run: as §1
A549 = assay: Growth inhibition of human A549 cells at 10 uM after 48 hrs by coulter counting; conditions: A549, 48 h, read-out: GI; how it was run: as §1
EKVX = assay: Growth inhibition of human EKVX cells at 10 uM after 48 hrs by coulter counting; conditions: read-out: GI; how it was run: as §1
HOP-62 = assay: Growth inhibition of human HOP62 cells at 10 uM after 48 hrs by coulter counting; conditions: HOP-62, 48 h, read-out: GI; how it was run: as §1
NCI-H226 = assay: Growth inhibition of human NCI-H226 cells at 10 uM after 48 hrs by coulter counting; conditions: NCI-H226, 48 h, read-out: GI; how it was run: as §1
NCI-H23 = assay: Growth inhibition of human NCI-H23 cells at 10 uM after 48 hrs by coulter counting; conditions: NCI-H23, 48 h, read-out: GI; how it was run: as §1
[1] = Growth inhibition of human NCI-322M cells at 10 uM after 48 hrs by coulter counting; conditions: read-out: GI; how it was run: as §1
NCI-H460 = assay: Growth inhibition of human NCI-H460 cells at 10 uM after 48 hrs by coulter counting; conditions: NCI-H460, 48 h, read-out: GI; how it was run: as §1
NCI-H522 = assay: Growth inhibition of human NCI-H522 cells at 10 uM after 48 hrs by coulter counting; conditions: NCI-H522, 48 h, read-out: GI; how it was run: as §1
HCT-116 = assay: Growth inhibition of human HCT116 cells at 10 uM after 48 hrs by coulter counting; conditions: HCT-116, 48 h, read-out: GI; how it was run: as §1
HT-29 = assay: Growth inhibition of human HT-29 cells at 10 uM after 48 hrs by coulter counting; conditions: HT-29, 48 h, read-out: GI; how it was run: as §1
KM12 = assay: Growth inhibition of human KM12 cells at 10 uM after 48 hrs by coulter counting; conditions: KM12, 48 h, read-out: GI; how it was run: as §1
SF-268 = assay: Growth inhibition of human SF268 cells at 10 uM after 48 hrs by coulter counting; conditions: SF-268, 48 h, read-out: GI; how it was run: as §1
SF-295 = assay: Growth inhibition of human SF295 cells at 10 uM after 48 hrs by coulter counting; conditions: SF-295, 48 h, read-out: GI; how it was run: as §1
SNB-19 = assay: Growth inhibition of human SNB19 cells at 10 uM after 48 hrs by coulter counting; conditions: SNB-19, 48 h, read-out: GI; how it was run: as §1
SNB-75 = assay: Growth inhibition of human SNB75 cells at 10 uM after 48 hrs by coulter counting; conditions: SNB-75, 48 h, read-out: GI; how it was run: as §1
U-251 = assay: Growth inhibition of human U251 cells at 10 uM after 48 hrs by coulter counting; conditions: U-251, 48 h, read-out: GI; how it was run: as §2
LOX IMVI = assay: Growth inhibition of human LOXIMVI cells at 10 uM after 48 hrs by coulter counting; conditions: read-out: GI; how it was run: as §1
M14 = assay: Growth inhibition of human M14 cells at 10 uM after 48 hrs by coulter counting; conditions: M14, 48 h, read-out: GI; how it was run: as §1
MDA-MB-435 = assay: Growth inhibition of human MDA-MB-435 cells at 10 uM after 48 hrs by coulter counting; conditions: MDA-MB-435, 48 h, read-out: GI; how it was run: as §1
SK-MEL-2 = assay: Growth inhibition of human SK-MEL-2 cells at 10 uM after 48 hrs by coulter counting; conditions: SK-MEL-2, 48 h, read-out: GI; how it was run: as §1
SK-MEL-28 = assay: Growth inhibition of human SK-MEL-28 cells at 10 uM after 48 hrs by coulter counting; conditions: SK-MEL-28, 48 h, read-out: GI; how it was run: as §1
SK-MEL-5 = assay: Growth inhibition of human SK-MEL-5 cells at 10 uM after 48 hrs by coulter counting; conditions: SK-MEL-5, 48 h, read-out: GI; how it was run: as §1
NCI/ADR-RES = assay: Growth inhibition of human NCI/ADR-RES cells at 10 uM after 48 hrs by coulter counting; conditions: read-out: GI; how it was run: as §1
A498 = assay: Growth inhibition of human A498 cells at 10 uM after 48 hrs by coulter counting; conditions: A498, 48 h, read-out: GI; how it was run: as §1
ACHN = assay: Growth inhibition of human ACHN cells at 10 uM after 48 hrs by coulter counting; conditions: read-out: GI; how it was run: as §1
CAKI-1 = assay: Growth inhibition of human Caki1 cells at 10 uM after 48 hrs by coulter counting; conditions: CAKI-1, 48 h, read-out: GI; how it was run: as §1
UO-31 = assay: Growth inhibition of human UO31 cells at 10 uM after 48 hrs by coulter counting; conditions: UO-31, 48 h, read-out: GI; how it was run: as §2
DU-145 = assay: Growth inhibition of human DU145 cells at 10 uM after 48 hrs by coulter counting; conditions: DU-145, 48 h, read-out: GI; how it was run: as §1
MCF7 = assay: Growth inhibition of human MCF7 cells at 10 uM after 48 hrs by coulter counting; conditions: MCF7, 48 h, read-out: GI; how it was run: as §1
BT-549 = assay: Growth inhibition of human BT549 cells at 10 uM after 48 hrs by coulter counting; conditions: BT-549, 48 h, read-out: GI; how it was run: as §1
T47D = assay: Growth inhibition of human T47D cells at 10 uM after 48 hrs by coulter counting; conditions: read-out: GI; how it was run: as §2
OVCAR-8 = assay: Growth inhibition of human OVCAR8 cells at 10 uM after 48 hrs by coulter counting; conditions: OVCAR-8, 48 h, read-out: GI; how it was run: as §1
786-0 = assay: Growth inhibition of human 786-0 cells at 10 uM after 48 hrs by coulter counting; conditions: 786-0, 48 h, read-out: GI; how it was run: as §1
SN12C = assay: Growth inhibition of human SN12C cells at 10 uM after 48 hrs by coulter counting; conditions: read-out: GI; how it was run: as §1
TK-10 = assay: Growth inhibition of human TK10 cells at 10 uM after 48 hrs by coulter counting; conditions: TK-10, 48 h, read-out: GI; how it was run: as §2

CCN1CC2=C(N=C3SC=CN3C2c2cccs2)/C(=C/c2cccs2)C1 (stereo not drawn)
inhibition of growth at 10 µM (HCT-15): > 10% | inhibition of growth at 10 µM (UACC-257): > 10% | inhibition of growth at 10 µM (UACC-62): > 10% | inhibition of growth at 10 µM (CCRF-CEM): > 10% | inhibition of growth at 10 µM (HL-60(TB)): > 10% | inhibition of growth at 10 µM (K562): > 10% | inhibition of growth at 10 µM (MOLT-4): > 10% | inhibition of growth at 10 µM (RPMI-8226): > 10% | inhibition of growth at 10 µM (A549): > 10% | inhibition of growth at 10 µM (EKVX): > 10% | inhibition of growth at 10 µM (HOP-62): > 10% | inhibition of growth at 10 µM (NCI-H226): > 10% | inhibition of growth at 10 µM (NCI-H23): > 10% | inhibition of growth at 10 µM [1]: > 10% | inhibition of growth at 10 µM (NCI-H460): > 10% | inhibition of growth at 10 µM (NCI-H522): > 10% | inhibition of growth at 10 µM (HCT-116): > 10% | inhibition of growth at 10 µM (HT-29): > 10% | inhibition of growth at 10 µM (KM12): > 10% | inhibition of growth at 10 µM (SF-268): > 10% | inhibition of growth at 10 µM (SF-295): > 10% | inhibition of growth at 10 µM (SNB-19): > 10% | inhibition of growth at 10 µM (SNB-75): 14.2% | inhibition of growth at 10 µM (U-251): > 10% | inhibition of growth at 10 µM (LOX IMVI): > 10% | inhibition of growth at 10 µM (M14): > 10% | inhibition of growth at 10 µM (MDA-MB-435): > 10% | inhibition of growth at 10 µM (SK-MEL-2): > 10% | inhibition of growth at 10 µM (SK-MEL-28): > 10% | inhibition of growth at 10 µM (SK-MEL-5): > 10% | inhibition of growth at 10 µM (NCI/ADR-RES): > 10% | inhibition of growth at 10 µM (A498): 21.6% | inhibition of growth at 10 µM (ACHN): > 10% | inhibition of growth at 10 µM (CAKI-1): > 10% | inhibition of growth at 10 µM (UO-31): 26.2% | inhibition of growth at 10 µM (DU-145): > 10% | inhibition of growth at 10 µM (MCF7): > 10% | inhibition of growth at 10 µM (BT-549): > 10% | inhibition of growth at 10 µM (T47D): 11.4% | inhibition of growth at 10 µM (OVCAR-8): > 10% | inhibition of growth at 10 µM (786-0): > 10% | inhibition of growth at 10 µM (SN12C): > 10% | inhibition of growth at 10 µM (TK-10): > 10%
